Hits are enriched below; roughly 4% of the tested compounds scored in any of these assays.
CHO parental Ca: signal in parental CHO cells, OX1R antagonist counter-screen; parental CHO-K1, ATP-induced calcium, Fluo-8 fluorescence; inhibition, % at 5.6 µM; 330,000 compounds, 0.63% hits; AID 463079;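 active means inhibition above that plate's mean sample inhibition plus 3 SD, cut at about 26% in these data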
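Material: Parental CHO cells | Reagent: ATP | Compound dosing: Single nominal dose of 5.6 µM per compound | Detection: Intracellular calcium via Fluo-8 no-wash fluorescent dye | Read-out: % inhibition of ATP-induced calcium mobilization | Benchmarks: Low control ATP plus DMSO, high control DMSO only | Replicates: Singlicate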
TAAR1 antag: human TAAR1 antagonism | 360,000 compounds, 1.5% hits | AID 624466 | CHO RD-HGA16 TAAR1, Fluo-8 calcium fluorescence, antagonist | Q96RJ0 | inhibition, % at 3 µM;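 active means inhibition above a per-plate cutoff, the mean inhibition of test compounds on that plate plus 3 SD, cut at about 49% in these data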
Target sequence (Q96RJ0 whole entry, looked up): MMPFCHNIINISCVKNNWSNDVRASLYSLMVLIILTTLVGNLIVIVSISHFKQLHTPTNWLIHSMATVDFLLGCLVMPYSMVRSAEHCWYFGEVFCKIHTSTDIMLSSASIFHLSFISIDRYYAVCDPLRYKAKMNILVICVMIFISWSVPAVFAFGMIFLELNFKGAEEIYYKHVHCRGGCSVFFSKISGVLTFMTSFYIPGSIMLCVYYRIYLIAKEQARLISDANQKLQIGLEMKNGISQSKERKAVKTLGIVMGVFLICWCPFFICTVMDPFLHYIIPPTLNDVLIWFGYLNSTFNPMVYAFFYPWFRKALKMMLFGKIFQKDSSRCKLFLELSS
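test system = CHO RD-HGA16 cells bearing hTAAR1 | replication = singlicate | controls = DMSO-only wells and EC80 β-PEA-stimulated wells | reagent = EC80 β-phenethylamine stimulus | read-out basis = percent inhibition of PEA-evoked calcium signal, max/basal emission ratio | schedule = seeding 17-24 h prior, 75-min 37 °C, 30-min RT dye loading | signal = kinetic Fluo-8 calcium fluorescence measurement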
OX1R antag-1: antagonists of human orexin 1 receptor. CHO/OX1R cells, Fluo-8 calcium fluorescence, orexin A. inhibition, % at 5 µM. 330,000 compounds, 0.43% hits. AID 434989;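 active means inhibition above its plate's threshold, mean inhibition of all tested compounds on the plate plus 3 SD, cut at about 37% in these data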
OX1R antag-2: antagonists of human orexin 1 receptor (OX1R). O43613. OX1R-expressing cells, FRET antagonist read-out. inhibition, % at 6.6 µM. 330,000 compounds, 1.8% hits. AID 485270; in the data active means inhibition mostly above about 38%, no sharp cut-off; inactive means mostly below about 40%
TAAR1 ag: agonists of human TAAR1. Q96RJ0. CHO RD-HGA16 TAAR1, Fluo-8 calcium fluorescence; vehicle wells 0%, saturating PEA agonist 100%. activation, % at 3 µM. 360,000 compounds, 0.99% hits;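 active means activation above the mean activation of all test compounds in the run plus 3 SD, cut at about 38% in these data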
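Signal – calcium-sensitive Fluo-8 signal, excitation 470-495, emission 515-575 nm · System – RD-HGA16 (CHO) cells co-expressing Gα16 and hTAAR1 · Incubation – 17-24 h seeding, 75 min 37 °C dye, 30 min RT · Compound dosing – 3 µM single concentration · Repeats – no replicates (n 1)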
Large screens that a line does not name were inactive.

Fc1ccc(CN2CCN(c3ncc(Cc4ccccc4)cn3)CC2)c(Cl)c1	none (no result: CHO parental Ca, OX1R antag-1, OX1R antag-2)
COC(=O)[C@]12C[C@H](CC(=O)N3CCSCC3)C(=O)N(Cc3ccccc3)C1=C[C@H](C1CCCC1)O[C@@H]2C	none (no result: CHO parental Ca, OX1R antag-1, OX1R antag-2)
CCOC(=O)N1CCC(N2CCN(S(=O)(=O)c3ccc([N+](=O)[O-])cc3)CC2)CC1	OX1R antag-2 53.7
N#CC1=C(N)NC(SCC(=O)c2ccc(Br)cc2)=C(C#N)C12CCCCC2	TAAR1 antag 66
CCNc1oc(/C=C/c2ccc(OCC)cc2)nc1C#N	none
C=CC[C@H](CC(=O)N(CCO)Cc1ccccc1)C(=O)N[C@H](COC(=O)[C@@H](CC=C)Cc1ccc(F)cc1)C(C)(C)C	TAAR1 antag 51
O=C(Oc1ccc(C(=S)N2CCOCC2)cc1)c1ccccc1[N+](=O)[O-]	OX1R antag-2 56
CN(C)Cc1c(C(=O)N/N=C/c2ccc(-c3ccccc3)cc2)nnn1-c1nonc1N	none
O=c1[nH]c(=S)[nH]c2nc(-c3ccccc3)cnc12	OX1R antag-2 63
CS(=O)(=O)N1CCN(C(=O)c2cc(-c3ccncc3)nc3ccc(Cl)cc23)CC1	none
COc1ccc(C(=O)CN(CCC(=O)O)S(=O)(=O)c2ccc([N+](=O)[O-])cc2)cc1	none
O=C(C(=O)N1CCC(CNC(=O)c2ccccc2F)CC1)c1cc2ccccc2o1	none (no result: CHO parental Ca, OX1R antag-1, OX1R antag-2)
O=C(CSc1ccc(-c2ccccc2)nn1)N1CCOCC1	OX1R antag-2 49
CCN=C1SC(C(=O)Nc2cccc(C(=O)O)c2)CC(=O)N1CC (stereo not given)	none
Fc1cccc(CSc2nnc3c(n2)[nH]c2ccccc23)c1	none
Nc1cc2c(cc1O)CCCC2	none
O=C(COC(=O)Cc1ccccc1F)NNC(=O)c1ccc([N+](=O)[O-])cc1	OX1R antag-2 63
CCOc1cccc(CN2CCC(Oc3ccc(C(=O)N4CCCC4)cc3)CC2)c1O	none (no result: CHO parental Ca, OX1R antag-1, OX1R antag-2)
COc1ncc(-c2ccc3c(c2)S(=O)(=O)c2cccc(C(=O)O)c2C3=O)cn1	OX1R antag-2 38.0
Cc1ccccc1NC(=O)C(=O)NCC1CCCN1S(=O)(=O)c1cccs1 (stereo not given)	OX1R antag-2 33.6
C=CC[C@H](CC(=O)N(CCO)Cc1ccccc1)C(=O)NC[C@H](OC(=O)[C@@H](CC=C)CC(=O)OC(C)(C)C)c1ccccc1	TAAR1 antag 49
Cc1nnc(N2C(=O)c3cccc4c([N+](=O)[O-])ccc(c34)C2=O)s1	OX1R antag-2 42
CC(NCc1ccc(S(N)(=O)=O)cc1)C(=O)Nc1ccc([N+](=O)[O-])cc1Cl (stereo not given)	OX1R antag-2 65.7
Cc1ccc2c(C(=O)CN3CCC(C(N)=O)CC3)c(C)[nH]c2c1	none (no result: TAAR1 antag, TAAR1 ag)
O=C(Nc1ccc(Nc2ccccc2)cc1)c1ccc(Br)o1	none
O=C(Nc1ccccc1)Nc1ccccc1	TAAR1 ag 39.3 (no result: CHO parental Ca, OX1R antag-1, OX1R antag-2)
C[C@@H]1CN([C@@H](C)CO)C(=O)CCCn2cc(nn2)CO[C@H]1CN(C)C(=O)Nc1ccc2c(c1)OCO2	none (no result: CHO parental Ca, OX1R antag-1, OX1R antag-2)
O=C(NCc1ccco1)c1ccc([N+](=O)[O-])o1	OX1R antag-2 71
COC(=O)c1sccc1NC(=O)c1ccc(C)s1	OX1R antag-2 56
Cc1cccc(NC(=O)CCNS(=O)(=O)c2cccc3nsnc23)c1C	none
CC(C)NC(=O)N(C)C[C@H]1Oc2c(NC(=O)Nc3ccc4c(c3)OCO4)cccc2C(=O)N([C@H](C)CO)C[C@@H]1C	none
O=[N+]([O-])c1ccc(S(=O)(=O)N2CCN(C3CCN(Cc4ccccc4)CC3)CC2)cc1	OX1R antag-2 63.4
CCOC(=O)c1c(C)[nH]c(C)c1C(=O)CSc1nc2ccccc2n1CCOC	none
CCOC(=O)C1CSCCS(=O)(=O)N1Cc1ccccc1C (stereo not given)	none (no result: CHO parental Ca, OX1R antag-1, OX1R antag-2)
NS(=O)(=O)c1ccc(Nc2nc(-c3cccc([N+](=O)[O-])c3)cs2)cc1	TAAR1 antag 55
COc1cc(F)ccc1S(=O)(=O)NCc1cccnc1	none
COc1ccc(-c2ccccc2)cc1NC(=O)[C@@H]1O[C@H](CO)[C@H](O)[C@H](O)[C@H]1O	none (no result: CHO parental Ca, OX1R antag-1, OX1R antag-2)
OC(c1ccc(F)c(F)c1)c1ncc(-c2cccc(C(F)(F)F)c2)[nH]1 (stereo not given)	none (no result: CHO parental Ca, OX1R antag-1, OX1R antag-2)
Cc1ccccc1S(=O)(=O)N1C(c2ccc(Cl)c(Cl)c2)CC=C(C(=O)O)C1c1cccc(Br)c1 (stereo not given)	none (no result: CHO parental Ca, OX1R antag-1, OX1R antag-2)
COc1cccc(NC(=O)CN(C)C(=O)CCN2C(=O)C3CC=CCC3C2=O)c1 (stereo not given)	none (no result: CHO parental Ca, OX1R antag-1, OX1R antag-2)
COc1cccc(CNS(=O)(=O)c2ccccc2Br)c1	none (no result: CHO parental Ca, OX1R antag-1, OX1R antag-2)
NC(=O)C1CCN(CC(O)COCc2ccccc2Cl)CC1 (stereo not given)	none
COC(=O)[C@@]1(Sc2ccc(C)cc2)CC(=O)N(c2ccc3c(ccn3C)c2)[C@@H]1c1ccccc1	TAAR1 antag 55 (no result: CHO parental Ca, OX1R antag-1, OX1R antag-2)
COc1ccc(N2CCN(c3ncnc4c3[nH]c3ccccc34)CC2)cc1	CHO parental Ca 75, TAAR1 antag 67, OX1R antag-1 71, OX1R antag-2 89
O=C(CCN1C(=O)/C(=C/c2cccs2)SC1=S)Nc1ccccn1	TAAR1 antag 49.6
COc1ccc(CNC(=O)c2cc(-c3ccncc3)nc3c(C)cc(C)cc23)cc1OC	OX1R antag-2 48
COc1ccccc1CNc1ncccc1[N+](=O)[O-]	none
Cc1c(C(=O)OCC(=O)N2CCN(c3ccccc3)CC2)oc2ccccc12	none
O=C(N/N=C/c1c(O)ccc2ccccc12)c1ccc[n+](CCO)c1	OX1R antag-2 57.3
COc1cccc(N=Nc2ccc3cccnc3c2O)c1	CHO parental Ca 83, TAAR1 antag 74, OX1R antag-1 53
CC(C)(CSc1ncccn1)NS(=O)(=O)c1ccccc1	none
C=CCN1C=CC(=C/C=C(/C#N)C(=O)OCC)C=C1	OX1R antag-2 60
Nc1nc(-c2ccccc2)nc2sc3c(c12)CCCC3	OX1R antag-2 68.3
CCOC(=O)NCc1ccc(CNC(=O)OCC)cc1	none
O=C(Nn1c(C2CCCCC2)nc2ccccc2c1=O)c1ccc(Cl)c([N+](=O)[O-])c1	OX1R antag-2 53
COC(=O)C1=C(C)N(c2cccc(C)c2)C(=O)/C1=C\c1cccs1	TAAR1 ag 48
O=C1NC[C@@H](CCCCN2C[C@H](Cc3ccc(O)cc3)N(CC3CCCCC3)C(=O)C2=O)N(CCC2CCCCC2)C1=O	TAAR1 ag 43.1 (no result: CHO parental Ca, OX1R antag-1, OX1R antag-2)

Screening data as filed in PubChem.
